Data taken from ChEMBL document CHEMBL1148278 (J Med Chem, 2004).

How the values were obtained:
[1] = target: NAD-dependent histone deacetylase SIR2 (Saccharomyces cerevisiae S288c) (UniProt P06700); assay: Sirtuin 2 inhibitory activity and was reported as minimum growth-stimulating concentration in Saccharomyces cerevisiae
In short: (§1)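 Telomeric-silencing growth assay in S. cerevisiae UCC2210 (adh4::URA3-TEL VII-L), ca. 13 500 cells/well, in synthetic complete medium lacking uracil. Compound at 150 μM to 73 nM final, DMSO ≤2%, 30 °C for about 40–48 h. OD660 read, initial background subtracted. MGC is the concentration giving 10% of the reference maximal growth. Triplicate, ±1 SD.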

[2] = target: NAD-dependent histone deacetylase SIR2 (Saccharomyces cerevisiae S288c) (UniProt P06700); assay: Selectivity index was reported as the ratio of the MGC to IC50 value
[3] = target: Saccharomyces cerevisiae; assay: Toxicity against Saccharomyces cerevisiae assessed as growth inhibition in complete medium
[4] = target: NAD-dependent histone deacetylase SIR2 (Saccharomyces cerevisiae S288c) (UniProt P06700); assay: In vitro inhibition of sirtuin 2 was evaluated using yeast whole cell lysates at 75 uM; values are per cent of control
[5] = Half-life period was determined; type: ADME
In short: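 Hydrolysis followed by HPLC at 280 nm. 100 μM compound, made from 30 mM DMSO stock, in complete medium lacking uracil (pH 4.2-4.3, unadjusted). Half-life derived from the pseudo-first-order hydrolysis rate constant.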

[6] = target: NAD-dependent histone deacetylase SIR2 (Saccharomyces cerevisiae S288c) (UniProt P06700); assay: Tested for Sirtuin 2 inhibitory activity and was reported as minimum growth-stimulating concentration in Saccharomyces cerevisiae
In short: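 Cell-based telomeric silencing read-out in yeast strain UCC2210 (Mata ppr1 adh4::URA3-TEL VII-L), about 13 500 cells per well, grown in synthetic complete medium lacking uracil. Compounds tested at 150 µM to 73 nM, with at most 2% DMSO. Incubation at 30 °C for about 40–48 h. Growth read as OD660 minus initial background. MGC is the concentration giving 10% of reference maximal growth. Triplicate, ±1 SD.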

[7] = target: NAD-dependent histone deacetylase SIR2 (Saccharomyces cerevisiae S288c) (UniProt P06700); assay: Tested for Sir2 inhibitory activity and was reported as minimum growth-stimulating concentration in Saccharomyces cerevisiae; in short: as §1

Chain of NAD-dependent histone deacetylase SIR2 (Saccharomyces cerevisiae S288c) (P06700 whole entry): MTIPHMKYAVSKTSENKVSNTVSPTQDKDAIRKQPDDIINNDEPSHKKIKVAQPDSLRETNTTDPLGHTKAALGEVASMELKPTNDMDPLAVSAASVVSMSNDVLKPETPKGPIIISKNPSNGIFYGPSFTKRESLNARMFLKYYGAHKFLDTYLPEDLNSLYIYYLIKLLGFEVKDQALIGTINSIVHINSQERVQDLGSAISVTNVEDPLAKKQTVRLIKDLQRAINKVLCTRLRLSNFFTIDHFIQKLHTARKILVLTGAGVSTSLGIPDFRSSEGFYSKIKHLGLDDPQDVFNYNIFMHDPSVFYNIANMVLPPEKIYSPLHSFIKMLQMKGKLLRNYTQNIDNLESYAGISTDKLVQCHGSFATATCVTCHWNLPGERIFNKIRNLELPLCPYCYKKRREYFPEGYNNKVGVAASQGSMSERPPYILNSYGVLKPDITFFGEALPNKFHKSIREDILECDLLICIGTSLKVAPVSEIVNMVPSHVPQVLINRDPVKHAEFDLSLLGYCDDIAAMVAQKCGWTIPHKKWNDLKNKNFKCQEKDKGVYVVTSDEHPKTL

Work on `O=C1CCc2c(ccc3c(O)cccc23)O1` yielded an MGC [1] of 16 µM, an SI [2] greater than 107 and an IC50 [3] of no less than 150 µM.
With `O=C1OC(=O)c2cccc3cccc1c23` the MGC [1] was greater than 150 µM and the residual activity [4] was 94%.
`CC(C)(C)OC(=O)NCCOCCOc1cc2ccccc2c2c1OC(=O)CC2` gave an MGC [1] of 6.4 µM, an SI [2] of 13 and an IC50 [3] of 86 µM.
For `O=C1CCc2c(ccc3ccc(O)cc23)O1`, the MGC [1] was 48 µM, the SI [2] was 3 and the IC50 [3] was 134 µM.
`O=C1CCc2ccc3ccccc3c2O1` showed a half-life [5] of 414 min, an MGC [1] of 2.4 µM and an SI [2] of 27. It also gave an IC50 [3] of 65 µM and a residual activity [4] of 87%.
With `O=C1CCc2ccccc2O1` the MGC [1] was 0.85 µM and the residual activity [4] was 15%.
`O=C1CCc2c(ccc3ccccc23)S1` gave a half-life [5] of 780 min, an MGC [1] greater than 150 µM and an IC50 [3] of 25 µM.
Compound `O=C1Cc2ccccc2O1` has an MGC [1] of 24 µM, an SI [2] greater than 6 and an IC50 [3] of no less than 150 µM. For the same compound, the residual activity [4] was 89%.
Work on `C=CCC1Cc2c(ccc3ccccc23)OC1=O` (configuration not stated) yielded an MGC [1] greater than 150 µM and a residual activity [4] of 86%.
`O=C1CCc2c(ccc3cc(O)ccc23)O1` showed an MGC [1] of 38 µM, an SI [2] greater than 39 and an IC50 [3] of no less than 150 µM. For the same compound, the residual activity [4] was 85%.
In the case of `COc1ccc2ccc3c(c2c1)CCC(=O)O3`, the MGC [1] is reported as greater than 150 µM.
In the case of `OCCCc1c(O)ccc2ccccc12`, the MGC [1] is reported as greater than 150 µM, the IC50 [3] is reported as no less than 150 µM and the residual activity [4] is reported as 88%.
In the case of `O=C1CCc2cc3ccccc3cc2O1`, the MGC [1] is reported as 15 µM, the SI [2] is reported as 10 and the IC50 [3] is reported as no less than 150 µM. It also gave a residual activity [4] of 85%.
With `O=C1CCCc2c(ccc3ccccc23)O1` the half-life [5] was 2970 min, the MGC [1] was greater than 150 µM and the IC50 [3] was 12 µM. It also gave a residual activity [4] of 82%.
Work on `O=C(O)CCc1c(O)ccc2ccccc12` yielded an MGC [1] greater than 150 µM, an IC50 [3] of no less than 150 µM and a residual activity [4] of 87%.
Work on `O=c1ccc2c(ccc3ccccc32)o1` yielded a half-life [5] greater than 6000 min, an MGC [1] greater than 150 µM and an IC50 [3] of 86 µM. It also gave a residual activity [4] of 73%.
`CC(C)CC1Cc2c(ccc3ccccc23)OC1=O` (configuration not stated) showed an MGC [1] greater than 150 µM.
`NC(=O)CCc1c(O)ccc2ccccc12` gave an MGC [1] of 0.79 µM, an SI [2] of 158 and an IC50 [3] of 125 µM. The residual activity [4] was 80%.
Compound `O=C1CC(c2ccccc2)c2c(ccc3ccccc23)O1` (configuration not stated) has an MGC [1] greater than 150 µM and a residual activity [4] of 90%.
For `O=C1CCc2c(c3c(c4ccccc24)CCC(=O)O3)O1`, the MGC [1] was 4.9 µM, the SI [2] was 18 and the IC50 [3] was 89 µM. It also gave a residual activity [4] of 80%.
`O=C1CCc2c(ccc3ccccc23)O1` [SPLITOMICIN] gave a half-life [5] of 450 min, an MGC [6] of 0.49 µM and a residual activity [4] of 66%.
In the case of `O=C1CCc2ccc3c(O)cccc3c2O1`, the MGC [1] is reported as 21 µM, the SI [2] is reported as greater than 7 and the IC50 [3] is reported as no less than 150 µM.
With `COc1cc2ccccc2c2c1OC(=O)CC2` the MGC [1] was 1.5 µM, the SI [2] was 85 and the IC50 [3] was 128 µM.
With `COc1ccc2c3c(ccc2c1)OC(=O)CC3` the MGC [1] was 13.8 µM, the SI [2] was 5 and the IC50 [3] was 73 µM. The residual activity [4] was 84%.
With `CNC(=O)CCc1c(O)ccc2ccccc12` the MGC [1] was 5.8 µM, the SI [2] was greater than 26 and the IC50 [3] was no less than 150 µM.
`O=C1CCc2c(cc(O)c3ccccc23)O1` showed an MGC [1] of 11 µM.
Work on `CCN(CC)C(=O)CCc1c(O)ccc2ccccc12` yielded an MGC [1] greater than 150 µM, an IC50 [3] of 125 µM and a residual activity [4] of 88%.
For `O=C1CCc2c(c3oc(=O)ccc3c3ccccc23)O1`, the MGC [7] was 5.1 µM, the SI [2] was greater than 29 and the IC50 [3] was no less than 150 µM. It also gave a residual activity [4] of 83%.
In the case of `COc1cccc2c3c(ccc12)OC(=O)CC3`, the MGC [1] is reported as 5.5 µM.
In the case of `COC(=O)CCc1c(O)ccc2ccccc12`, the MGC [1] is reported as 5.2 µM and the residual activity [4] is reported as 75%.
Work on `O=c1ccc2ccccc2o1` yielded an MGC [7] greater than 150 µM and a residual activity [4] of 74%.
Work on `O=C1CCc2c(c(OCc3ccccc3)cc3ccccc23)O1` yielded an MGC [1] of 0.97 µM, an SI [2] of 29 and an IC50 [3] of 27 µM. For the same compound, the residual activity [4] was 17%.
With `COc1cc2c(c3ccccc13)CCC(=O)O2` the MGC [1] was 1.8 µM, the SI [2] was 24 and the IC50 [3] was 44 µM.
With `O=C(COc1cccc2ccccc12)ON1C(=O)CCC1=O` the MGC [1] was greater than 150 µM and the IC50 [3] was no less than 150 µM.
Work on `CCOC(=O)C1Cc2c(ccc3ccccc23)OC1=O` (configuration not stated) yielded an MGC [1] greater than 150 µM, an IC50 [3] of no less than 150 µM and a residual activity [4] of 66%.
Work on `CC1Cc2c(ccc3ccccc23)OC1=O` (configuration not stated) yielded an MGC [1] of 5.4 µM, an SI [2] of 10 and an IC50 [3] of 52 µM. It also gave a residual activity [4] of 94%.
Work on `O=C1CCc2c(ccc3ccc4c(c23)CCC(=O)O4)O1` yielded an MGC [1] greater than 150 µM and an IC50 [3] of no less than 150 µM.
`O=C1CCc2c(c(O)cc3ccccc23)O1` showed an MGC [1] of 0.69 µM, an SI [2] of 161 and an IC50 [3] of 111 µM.
With `O=C1CCc2c(ccc3ccccc23)N1` the T1/2 [5] was “No hydrolysis obsd”, the MGC [1] was greater than 150 µM and the IC50 [3] was no less than 150 µM. For the same compound, the residual activity [4] was 92%.
`O=C1Cc2c(ccc3ccccc23)O1` showed a half-life [5] of 732 min, an MGC [1] greater than 150 µM and an IC50 [3] of 59 µM.
`O=C1CCCc2c1ccc1ccccc21` gave an MGC [1] greater than 150 µM and an IC50 [3] of 81 µM.
`O=C1CCc2c(ccc3c4c(ccc23)OC(=O)CC4)O1` gave an MGC [1] greater than 150 µM and a residual activity [4] of 87%.
